Measurements: ChEMBL document CHEMBL1138931, “Synthesis and antimalarial efficacy of aza-fused rhodacyanines in vitro and in the P. berghei mouse model” (J Med Chem, 2006)

What was measured:
L6 [1] = experiment: Cytotoxicity against rat L6 cell line; format: functional, cell-based
How it was run: (§1)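 Rat skeletal myoblast L-6 line used for cytotoxicity; EC50 determined. Antiplasmodial EC50 was measured against chloroquine-resistant P. falciparum strain K1 in vitro by the Desjardins method. Selectivity index = EC50(L-6)/EC50(P. falciparum K1).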

L6 [2] = experiment: Selectivity index, EC50 for L6 cells/EC50 for Plasmodium falciparum K1; format: functional; how it was run: as §1
Plasmodium falciparum = experiment: Antimalarial activity against chloroquine-resistant Plasmodium falciparum K1; format: functional, organism-based
How it was run: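 P. falciparum K1 (chloroquine-resistant) tested in vitro by the Desjardins method; activity given as EC50.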

Mus musculus [3] = experiment: Activity in ICR mice (Mus musculus) infected with Plasmodium berghei NK65 after 4 days at 25 mg/kg/day, intraperitoneally assessed as mean survival days; format: functional; settings: route intraperitoneal
How it was run: (§2)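 Peters' 4-day suppressive test; P. berghei NK65 (drug-sensitive) in groups of five ICR mice; compound given daily for 4 days, ip or po at the stated mg kg-1 day-1. Mice followed after treatment ends; mean survival days recorded against untreated infected controls.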

Plasmodium berghei [4] = experiment: Suppression of Plasmodium berghei NK65 infected ICR mice (Mus musculus) at 25 mg/kg/day intraperitoneal dose over 4 days; format: functional
How it was run: (§3)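 Peters' 4-day suppressive test: ICR mice (five per group) infected with drug-sensitive P. berghei NK65, dosed daily for 4 days intraperitoneally or per os. Percent suppression = reduction of parasitemia in treated versus untreated infected control mice. Mice were observed after treatment to record mean survival days.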

Plasmodium berghei [5] = experiment: Suppression of Plasmodium berghei NK65 infected ICR mice (Mus musculus) at 10 mg/kg/day intraperitoneal dose over 4 days; format: functional; how it was run: as §3
Mus musculus [6] = experiment: Activity in ICR mice (Mus musculus) infected with Plasmodium berghei NK65 after 4 days at 100 mg/kg/day, perorally assessed as mean survival days; format: functional; settings: route oral; how it was run: as §2
Mus musculus [7] = experiment: Activity in ICR mice (Mus musculus) infected with Plasmodium berghei NK65 after 4 days at 40 mg/kg/day, intraperitoneally assessed as mean survival days; format: functional; settings: route intraperitoneal; how it was run: as §2
Mus musculus [8] = experiment: Activity in ICR mice (Mus musculus) infected with Plasmodium berghei NK65 after 4 days at 10 mg/kg/day, intraperitoneally assessed as mean survival days; format: functional; settings: route intraperitoneal; how it was run: as §2
Plasmodium berghei [9] = experiment: Suppression of Plasmodium berghei NK65 infected ICR mice (Mus musculus) at 100 mg/kg/day peroral dose over 4 days; format: functional; settings: route oral; how it was run: as §3
Mus musculus [10] = experiment: Activity in ICR mice (Mus musculus) infected with Plasmodium berghei NK65 after 4 days at 20 mg/kg/day, intraperitoneally assessed as mean survival days; format: functional; settings: route intraperitoneal; how it was run: as §2
Plasmodium berghei [11] = experiment: Suppression of Plasmodium berghei NK65 infected ICR mice (Mus musculus) at 20 mg/kg/day intraperitoneal dose over 4 days; format: functional; how it was run: as §3
Plasmodium berghei [12] = experiment: Suppression of Plasmodium berghei NK65 infected ICR mice (Mus musculus) at 40 mg/kg/day intraperitoneal dose over 4 days; format: functional; how it was run: as §3

Row | Compound | EC50 (L6 [1]) [nM] | Selectivity index (L6 [2]) | EC50 (Plasmodium falciparum) [nM] | Activity (Mus musculus [3]) [days] | Activity (Plasmodium berghei [4]) [%] | also measured
1 | CCN1C(=O)/C(=C2\C=Cc3ccccc3N2C)S/C1=N\c1cccc[n+]1C.[Cl-] | 120000 | 20000 | 5.9 | – | – | –
2 | CCN1C(=O)/C(=C2\Sc3ccccc3N2C)S/C1=N\c1sc2cc(Cl)ccc2[n+]1C.[Cl-] | – | – | – | 5.5 | – | –
3 | CCn1c(=O)/c(=C2\C=CC=CN2C)s/c1=C1\S/C(=N\c2sc3cc(Cl)ccc3[n+]2C)N(C(C)C)C1=O.[Cl-] | – | – | – | 7.7 | – | –
4 | C=CCN1C(=O)/C(=c2/s/c(=C3/SCCN3C)c(=O)n2CC)S/C1=N\c1sc2cc(Cl)ccc2[n+]1C.[Cl-] | – | – | – | 12.8 | 73.1 | –
5 | C=CCN1C(=O)/C(=c2/s/c(=C3/C=CC=CN3C)c(=O)n2CC)S/C1=N\c1sc2cc(Cl)ccc2[n+]1C.[Cl-] | – | – | – | 18 | 95.7 | –
6 | CCN1C(=O)/C(=c2/s/c(=C3/C=Cc4ccccc4N3C)c(=O)n2CC)S/C1=N\c1cccc[n+]1C.[Cl-] | – | – | – | 5.6 | 78.4 | –
7 | C=CC[n+]1ccccc1/C=c1\s/c(=C2/Sc3ccccc3N2C)c(=O)n1C.Cc1ccc(S(=O)(=O)[O-])cc1 | 100000 | 5000 | 19 | – | – | Activity (Plasmodium berghei [5]): 27%
8 | CCN1C(=O)/C(=c2/s/c(=C3/C=CC=CN3C)c(=O)n2CC)S/C1=N\c1sc2cc(Cl)ccc2[n+]1C.[Cl-] | 46000 | 4600 | 10 | 25.3 | – | Activity (Mus musculus [6]): 6.5 days; Activity (Mus musculus [7]): 7 days; Activity (Mus musculus [8]): 11.8 days; Activity (Plasmodium berghei [9]): 41.7%; Activity (Mus musculus [10]): 20.3 days
9 | CCN1C(=O)/C(=C2\C=Cc3ccccc3N2C)S/C1=N\c1sc2cc(Cl)ccc2[n+]1C.[Cl-] | 11000 | 2500 | 4.4 | – | – | –
10 | CCN1C(=O)/C(=c2/s/c(=C3/SCCN3C)c(=O)n2CC)S/C1=N\c1sc2cc(Cl)ccc2[n+]1C.[Cl-] | 12000 | 520 | 23 | 16 | – | –
11 | CCN1C(=O)/C(=c2/s/c(=C3/C=CC=CN3C)c(=O)n2CC)S/C1=N\c1sc2ccccc2[n+]1C.[Cl-] | 14000 | 640 | 22 | 22 | 96.4 | Activity (Mus musculus [7]): 7.8 days; Activity (Plasmodium berghei [11]): 92.4%; Activity (Plasmodium berghei [5]): 70.8%; Activity (Mus musculus [8]): 9.8 days; Activity (Plasmodium berghei [12]): 97.8%; Activity (Mus musculus [10]): 19 days
12 | CCN1C(=O)/C(=c2/s/c(=C3/C=Cc4ccccc4N3C)c(=O)n2CC)S/C1=N\c1sc2cc(Cl)ccc2[n+]1C.[Cl-] | – | – | – | 7 | 49.7 | –
13 | CCN1C(=O)/C(=c2/s/c(=C3/C=CC=CN3C)c(=O)n2CC)S/C1=N\c1sc2cc(OC)ccc2[n+]1C.[Cl-] | – | – | – | 6.3 | 98.3 | –
14 | CCN1C(=O)/C(=c2/s/c(=C3/SCCN3C)c(=O)n2CC)S/C1=N\c1sc2cc(OC)ccc2[n+]1C.[Cl-] | – | – | – | 5 | 95 | –
15 | CCN1C(=O)/C(=c2/s/c(=C3/C=CC=CN3C)c(=O)n2CC)S/C1=N\c1scc(-c2ccc(Cl)cc2)[n+]1C.[Cl-] | – | – | – | 5.3 | 95.6 | –
16 | CCN1C(=O)/C(=c2/s/c(=C3/C=CC=CN3C)c(=O)n2CC)S/C1=N\c1sc2cc(F)ccc2[n+]1C.[Cl-] | – | – | – | 10.8 | 79.5 | –
17 | CCN(CC)CCCC(C)Nc1ccnc2cc(Cl)ccc12 (stereo not given) [CHLOROQUINE] | – | – | 150 | – | – | Activity (Plasmodium berghei [5]): 90.6%; Activity (Mus musculus [8]): 22.7 days
